Experimental data taken from ChEMBL document CHEMBL4190262, “Tuning of β-glucosidase and α-galactosidase inhibition by generation and in situ screening of a library of pyrrolidine-triazole hybrid molecules” (Eur J Med Chem, 2017).

What was measured:
[1] = Selectivity ratio of IC50 for human lysosomal alpha-galactosidase A to IC50 for coffee beans alpha-galactosidase
[2] = target: Alpha-galactosidase (Coffea arabica, UniProt Q42656); assay: Inhibition of coffee beans alpha-galactosidase using p-nitrophenyl glycopyranoside preincubated for 5 mins followed by substrate addition measured after 20 mins by visible absorption spectroscopic method
Alpha-galactosidase, sequence (Q42656 whole entry): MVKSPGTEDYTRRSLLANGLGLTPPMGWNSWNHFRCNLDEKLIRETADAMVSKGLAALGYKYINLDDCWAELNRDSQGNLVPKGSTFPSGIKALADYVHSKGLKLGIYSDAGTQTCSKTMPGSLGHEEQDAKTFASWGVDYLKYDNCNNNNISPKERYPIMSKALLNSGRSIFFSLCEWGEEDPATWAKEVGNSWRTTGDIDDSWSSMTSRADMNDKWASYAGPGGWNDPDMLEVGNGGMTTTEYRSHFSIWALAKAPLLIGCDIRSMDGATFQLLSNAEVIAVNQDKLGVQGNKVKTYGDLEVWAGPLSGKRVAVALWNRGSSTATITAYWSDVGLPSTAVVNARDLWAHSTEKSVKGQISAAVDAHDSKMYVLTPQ
In short: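 IC50 determined only for compounds giving ≥80% inhibition at 1 mM, read from plots of % inhibition versus inhibitor concentration. p-Nitrophenyl glycopyranoside substrate (10 mM solution) at the enzyme's optimal pH, with 0.01–0.5 units/mL enzyme. 5 min rt preincubation with enzyme, then 20 min at 37 °C. Borate stop (pH 9.8), absorbance at 405 nm. Duplicates averaged.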

[3] = target: T1, Alpha-galactosidase A (Homo sapiens, UniProt P06280); assay: Inhibition of human lysosomal alpha-galactosidase A using 4-methylumbelliferyl-alpha-D-galactopyranoside as substrate preincubated for 45 mins followed by substrate addition measured after 30 mins by fluorescence spectroscopic method
T1 sequence (P06280 whole entry): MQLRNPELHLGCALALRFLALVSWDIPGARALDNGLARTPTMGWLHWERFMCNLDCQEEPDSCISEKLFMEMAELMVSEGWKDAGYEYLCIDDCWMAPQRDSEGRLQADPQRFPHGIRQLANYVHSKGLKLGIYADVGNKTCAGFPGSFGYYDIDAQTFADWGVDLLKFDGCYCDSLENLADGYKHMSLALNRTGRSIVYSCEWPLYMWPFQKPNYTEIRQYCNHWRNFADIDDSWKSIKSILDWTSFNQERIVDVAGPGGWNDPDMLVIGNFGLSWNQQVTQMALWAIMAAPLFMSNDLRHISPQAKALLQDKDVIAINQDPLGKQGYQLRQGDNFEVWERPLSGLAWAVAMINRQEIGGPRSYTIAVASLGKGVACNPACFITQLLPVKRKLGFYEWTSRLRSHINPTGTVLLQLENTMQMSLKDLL
In short: (§1)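 Enzyme in 100 mM McIlvaine buffer pH 5.2 with 0.25% sodium taurocholate and 0.1% Triton X-100, with inhibitor. Preincubated at 0 °C for 45 min, then started with 3 mM 4-methylumbelliferyl glycoside substrate solution and incubated 30 min at 37 °C. Stopped with 400 mM glycine-NaOH pH 10.6. 4-Methylumbelliferone fluorescence read at ex 362/em 450 nm.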

[4] = target: T2, Alpha-galactosidase A (Homo sapiens) (UniProt P06280); assay: Inhibition of human lysosomal alpha-galactosidase A at 1 mM using 4-methylumbelliferyl-alpha-D-galactopyranoside as substrate preincubated for 45 mins followed by substrate addition measured after 30 mins by fluorescence spectroscopic method relative to control; in short: as §1
T2 sequence (whole entry): T1 sequence (P06280 whole entry)

Row | Ratio IC50 [1] | IC50 [2] | IC50 [3] | inhibition [4] | Compound
1 | 10 | 14 µM | 171 µM | – | O[C@@H]1[C@H](O)CN[C@@H]1Cn1cc(-c2ccccc2)nn1
2 | – | – | – | < 50% | O[C@@H]1[C@H](O)CN[C@H]1Cn1cc(-c2ccccc2)nn1
